Among the data in ChEMBL document CHEMBL3868636, “New glutathione peroxidase mimetics-Insights into antioxidant and cytotoxic activity” (Bioorg Med Chem, 2017) are inhibition, IC50 and Activity values, retold here.

Data set [1] concerns DU-145. In words: Inhibition of Akt-phosphorylation in human DU145 cells at 40 uM measured after 0.5 to 2 hrs by Western blot analysis. It is filed as cell-based. An outline of the steps: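 Cells treated with 40 μM compound for different times. Floating and attached cells lysed in Tris-HCl pH 7.5/NaCl/Triton X-100/SDS for 40 min on ice. Lysates run on 10–12% SDS-PAGE and blotted to PVDF. Primary antibody applied 1 h at room temperature, detection by ECL. p-Akt quantified by densitometry and normalised to β-actin.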
(In general: In western blotting, separated proteins are transferred to a membrane and probed.)

Data set [2] in a line: Cytotoxicity against human PNT1A cells assessed as reduction in cell viability measured after 24 hrs by SRB assay. The data set is classed as toxicity, cell-based. A digest of the protocol: (§1)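 DU-145 cells grown in MEM with 10% FBS, glutamine and pyruvate. PNT1A cells grown in RPMI 1640 with serum. Both seeded at 6.0 x 10^3 cells/well for 24 h, then treated 24 h with graded concentrations up to 40. Triplicate, IC50 calculated.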
(The SRB assay estimates cell density from bound dye.)

Data set [3] in a line: Antioxidant activity assessed as H2O2 scavenging by measuring remaining dithiothreitol level after 15 mins at 0.1 equivalent by 1H NMR spectroscopy relative to control. It is filed as functional. An outline of the steps: (§2)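 Dithiothreitol oxidation by 30% H2O2 (3.0 eq) in CD3OD, catalysed by Se compound at 0.1 equiv. 1H NMR spectra taken right after H2O2 addition and then at set intervals. Remaining substrate derived from changes in signal integration.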

Data set [4] in a line: Antioxidant activity assessed as H2O2 scavenging by measuring remaining dithiothreitol level at 0.1 equivalent after 30 mins by 1H NMR spectroscopy relative to control. It is filed as functional. An outline of the steps:
as §2

Data set [5] is described as follows: Cytotoxicity against human MCF7 cells assessed as reduction in cell viability measured after 24 hrs by MTT assay. Conditions: MCF7, 24 h. The data set is classed as functional, cell-based. A digest of the protocol: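 MCF-7 cells grown in MEM with glutamine, non-essential amino acids, gentamycin and 10% heat-inactivated FBS at 37°C, 5% CO2. Seeded at 10^4 cells/well and left 24 h. Compounds at various concentrations or 0.1% DMSO vehicle for 24 h. MTT added for 2 h at 37°C. Formazan read at 540 nm against untreated control. Run in triplicate, IC50 reported.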

Data set [6] can be described thus: Cytotoxicity against human DU145 cells assessed as reduction in cell viability measured after 24 hrs by SRB assay. It is filed as functional, cell-based. Conditions: DU-145, 24 h. A digest of the protocol:
as §1

Data set [7] is described as follows: Antioxidant activity assessed as H2O2 scavenging by measuring remaining dithiothreitol level at 0.1 equivalent after 3 mins by 1H NMR spectroscopy relative to control. It is filed as functional. An outline of the steps:
as §2

Data set [8] is described as follows: Antioxidant activity assessed as H2O2 scavenging by measuring remaining dithiothreitol level at 0.1 equivalent after 5 mins by 1H NMR spectroscopy relative to control. It is filed as functional. An outline of the steps:
as §2

A short description of data set [9]: Antioxidant activity assessed as H2O2 scavenging by measuring remaining dithiothreitol level at 0.1 equivalent after 60 mins by 1H NMR spectroscopy relative to control. It is filed as functional. An outline of the steps: as §2
Data set [10] can be described thus: Antiproliferative activity against human A549 cells. The data set is classed as functional, cell-based.

pIC50: −log10 of the molar value. The source made the active and inactive calls. The rule behind the calls is not given here.

In general, IC50 refers to the concentration needed to halve the response being measured. In general, pIC50 refers to −log10 of the IC50, conventionally taken in molar units. With `O=c1c2ccccc2[se]n1C1CCCCC1`, the inhibition entry in data set [1] is “Active”. Besides, the IC50 at 24 h in data set [2] was greater than 40 µM. Also, the Activity amounted to 62% in data set [3]; 55% in data set [4]; 75% in data set [7]; 69% in data set [8]; 44% in data set [9]. In addition, the values for the pIC50 in data set [5] and in data set [6] were 5.14 and 5.24, respectively.

As to `CCCCNC(=O)c1ccccc1[Se][Se]c1ccccc1C(=O)NCCCC`, the Activity in data set [3] came to 82%; in data set [4] it was 77%; in data set [7], 93%; in data set [8], 88%; in data set [9], 73%. Also, the results for the pIC50 in [5] and in data set [6] were less than 3.30 and less than 4.40, respectively.

Regarding `C=CCNC(=O)c1ccccc1[Se][Se]c1ccccc1C(=O)NCC=C`, the Activity in [3] was found to be 12%; in data set [4], 0%; in data set [7], 59%; in data set [8], 36%; in data set [9], 0%. The results for the pIC50 in data set [5] and in data set [6] were 3.90 and 4.69, respectively.

Consider `O=C(O)c1ccc(NC(=O)c2ccccc2[Se][Se]c2ccccc2C(=O)Nc2ccc(C(=O)O)cc2)cc1`, for which the pIC50 in data set [10] is 4.70.

`O=C(NC1CCCCC1)c1ccccc1[Se][Se]c1ccccc1C(=O)NC1CCCCC1`: the Activity in data set [3] worked out at 75%; in data set [4], 65%; in data set [7], 92%; in data set [8], 85%; in data set [9], 54%. The figures for the pIC50 in [5] and in [6] were 4.05 and less than 4.40, respectively.

Take `Cn1[se]c2ccccc2c1=O`: the IC50 at 24 h in data set [2] is greater than 40 µM. Further, the Activity in data set [3] is 35%; in data set [4], 11%; in data set [7], 78%; in [8], 65%; in data set [9], 0%. The values for the pIC50 in [5] and in data set [6] were 4.49 and 4.52, respectively.

For `C=CCn1[se]c2ccccc2c1=O`, in data set [2], the IC50 at 24 h was greater than 40 µM. Also, the Activity was 58% in data set [3]; 53% in [4]; 76% in data set [7]; 69% in data set [8]; 41% in [9]. In addition, the pIC50 in data set [5] is 4.59; in data set [6] it was 4.99.

For `CC(C)CCNC(=O)c1ccccc1[Se][Se]c1ccccc1C(=O)NCCC(C)C`, the Activity came to 38% in [3]; 31% in data set [4]; 65% in data set [7]; 49% in data set [8]; 21% in [9]. The values for the pIC50 in data set [5] and in data set [6] were less than 3.30 and less than 4.40, respectively.

For `O=c1c2ccccc2[se]n1-c1ccccc1`, the Activity stood at 64% in data set [3]; 58% in data set [4]; 84% in data set [7]; 75% in [8]; 52% in [9].

For the molecule `CC(C)CCn1[se]c2ccccc2c1=O`, the inhibition result in data set [1] is “Active”. Besides, the IC50 at 24 h in [2] is greater than 40 µM. In addition, the Activity in data set [3] came to 42%; in data set [4], 28%; in [7] it was 77%; in [8], 58%; in data set [9], 13%. Moreover, the pIC50 in [5] was 4.54; in data set [6] it was 4.52.

Consider `CCCCn1[se]c2ccccc2c1=O`, for which the IC50 at 24 h in [2] was greater than 40 µM. For the same molecule, the Activity stood at 41% in data set [3]; 32% in data set [4]; 81% in [7]; 59% in data set [8]; 29% in data set [9]. For the same molecule, the pIC50 in data set [5] was 4.86; in [6], 4.68.
